Six molecules from ChEMBL document CHEMBL1154246, “Spirobisnaphthalene analogues from the endophytic fungus Preussia sp” (J Nat Prod, 2009) can be followed below.

In general, IC50 refers to the point on the concentration scale where inhibition reaches its midpoint. The MIC is the smallest concentration in the dilution series that meets the test's criterion for growth inhibition.

Test [1] relates to Staphylococcus aureus. The test is described as follows: Antibacterial activity against Staphylococcus aureus CMCC B26003 at 10 ug/disk after 24 hrs by paper disk method. Type of test: functional. The note with it: CMCC B26003, 24 h, read-out: IZ. In outline:
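Paper-disk diffusion against S. aureus at 10 µg/disk on MH agar, inoculum 10^6 cfu/mL from MHB broth, 6 mm disks, 37 °C for 24 h. Inhibition zone diameter recorded in mm, n = 3.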

The subject of test [2] is Candida albicans. The experiment in a line: Antifungal activity against Candida albicans ATCC 10231 at 25 ug/disk after 48 hrs by paper disk method. The following applies: ATCC 10231, 48 h, read-out: IZ. Type of test: functional. In outline: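 C. albicans ATCC 10231 grown in SDB broth culture, adjusted to a final 10^5 cfu/mL, and spread on SD agar. Sample loaded onto 6 mm paper disks placed on the agar surface. Plates incubated at 25 °C for 48 h. Read-out is the diameter of the inhibition zone in mm.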

The nature of test [3]: Cytotoxicity against human Bel7404 cells by MTT assay. Format: functional, cell-based, BEL-7404. A digest of the protocol: (§1)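 MTT viability read-out in human cancer lines: A2780 ovarian, BEL-7404 liver, A-549, BGC-823 and HCT-8. IC50 derived from the concentration–response data.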
In general terms: Tetrazolium assays rely on reduction of a dye to a coloured formazan, in cell work by metabolically active cells.

Another test concerns HCT-8. The experiment in a line: Cytotoxicity against human HCT8 cells by MTT assay. Format: functional, cell-based. In outline:
as §1

Another test has as its system BGC-823. The experiment in a line: Cytotoxicity against human BGC823 cells by MTT assay. Format: functional, cell-based. A digest of the protocol: as §1
For another test, the system named is A2780. The experiment in a line: Cytotoxicity against human A2780 cells by MTT assay. Format: functional, cell-based. In outline: as §1
Another test has as its system A549. The test is described as follows: Cytotoxicity against human A549 cells by MTT assay. Format: functional, cell-based. In outline: as §1
Test [4] has as its system Staphylococcus aureus. The experiment in a line: Antibacterial activity against Staphylococcus aureus CMCC B26003 at 5 ug/disk after 24 hrs by paper disk method. Type of test: functional. In outline:
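S. aureus grown in MHB broth, final 10^6 cfu/mL. Compound loaded onto 6 mm paper disks at 5 µg/disk and placed on MH agar, 37 °C for 24 h. Inhibition zone diameter measured in mm, n = 3.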

Test [5] concerns Staphylococcus aureus. The experiment in a line: Antibacterial activity against Staphylococcus aureus CMCC B26003 after 24 hrs by agar dilution method. Type of test: functional. In outline:
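S. aureus prepared from broth culture in MHB, final inoculum 10^6 cfu/mL. Agar dilution following NCCLS 2002 criteria, with 11 concentrations from 800 down to 0.78 µM (twofold steps).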
(Agar dilution tests growth on a series of plates holding different concentrations.)

For test [6], the system named is Candida albicans. The test is described as follows: Antifungal activity against Candida albicans ATCC 10231 at 50 ug/disk after 48 hrs by paper disk method. Type of test: functional, organism-based. In outline: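 C. albicans grown in SDB broth, final 10^5 cfu/mL. Compound applied to 6 mm paper disks at 50 µg/disk on SD agar and incubated at 25 °C for 48 h. Zone of inhibition measured in mm.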

The mark [7] stands for this setting: Homo sapiens, BEL-7404, read-out: IC50.
Where [8] appears, read: Homo sapiens, HCT-8, read-out: IC50.
Where [9] appears, read: Homo sapiens, BGC-823, read-out: IC50.

In brackets after ≈: the same amount, converted by molar mass. Activity calls are given as the source filed them.

Turning to `CC1(C)S[C@@H]2[C@H](NC(=O)[C@H](N)c3ccccc3)C(=O)N2[C@H]1C(=O)O` [AMPICILLIN SODIUM], the zone of inhibition at 10 µg/disc with Staphylococcus aureus [1] was 38.2 mm.
In the case of `OC(Cn1cncn1)(Cn1cncn1)c1ccc(F)cc1F` [FLUCONAZOLE], the zone of inhibition at 25 µg/disc with Candida albicans [2] is 31.3 mm.
Regarding `CC(=O)O[C@H]1C(=O)[C@@]2(C)[C@H]([C@H](OC(=O)c3ccccc3)[C@]3(O)C[C@H](OC(=O)[C@H](O)[C@@H](NC(=O)c4ccccc4)c4ccccc4)C(C)=C1C3(C)C)[C@]1(OC(C)=O)CO[C@@H]1C[C@@H]2O` [PACLITAXEL], the concentration for half-maximal inhibition (IC50) was 12.3 nM in [3] (setting [7]), 3.6 nM in the test with HCT-8 (setting [8]) and 3.3 nM in the test with BGC-823 (setting [9]).
For the molecule `O=C1C=CC(=O)C12C=CC1(Oc3cccc4cccc(c34)O1)C2O` (centres undefined) [SPIROPREUSSIONE A], the IC50 was 2400 nM in the test on A2780 (Homo sapiens, A2780, read-out: IC50); 3000 nM in test [3] (setting [7]); above 10000 nM in the test with A549 (Homo sapiens, A549, read-out: IC50); above 10000 nM with HCT-8 (setting [8]); above 10000 nM with BGC-823 (setting [9]). For the same molecule, the zone of inhibition at 5 µg/disc in the test on Staphylococcus aureus [4] (CMCC B26003, 24 h, read-out: IZ) is 16.4 mm. For the same molecule, in the test with Staphylococcus aureus [5] (CMCC B26003, 24 h), the MIC was found to be 25 µM (≈ 8.01 µg/mL). Further, in the test with Candida albicans [6], the outcome was inactive.
On to `O=C1C=Cc2cc3c(c4ccc(O)c1c24)C1(Oc2cccc4cccc(c24)O1)C1C(=O)C=CC31O` (centres undefined) [SPIROPREUSSIONE B], for which the IC50 result (with A2780 (a2780); in test [3] (bel-7404); with A549 (a549); in the test on HCT-8 (hct-8); in the test with BGC-823 (bgc-823)) was “Not Active” in each case. Moreover, in the test with Staphylococcus aureus [4], the “inhibition zone (IZ)” value is “inactive”. Besides, the MIC entry in the test with Staphylococcus aureus [5] was “inactive”. Moreover, the outcome in the test on Candida albicans [6] was inactive.
With `Oc1ccc2c(c1)C1(Oc3cccc4cccc(c34)O1)[C@@H]1O[C@@H]1[C@@H]2O` [SPIROPREUSSOMERIN A], the IC50 entry (in the test with A2780 (a2780); in test [3] (bel-7404); with A549 (a549); in the test on HCT-8 (hct-8); in the test on BGC-823 (bgc-823)) was “Not Active” in each case. For the same molecule, the “inhibition zone (IZ)” value with Staphylococcus aureus [4] was “inactive”. Besides, the MIC entry with Staphylococcus aureus [5] was “inactive”. Further, the result in the test with Candida albicans [6] was inactive.
